Source: ChEMBL document CHEMBL1681681, “Synthesis and anti-migrative evaluation of moverastin derivatives” (Bioorg Med Chem Lett, 2011)

Experiments:
[1] = target: Protein farnesyltransferase (Homo sapiens, UniProt P49354+P49356); assay: Inhibition of protein farnesyltransferase from human EC17 cells using [3H]FPP and […]-H-Ras; assay type: cell-based
Summary of the method: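 FTase is partially purified from EC17 cells. It is incubated with [3H]-farnesylpyrophosphate plus recombinant GST-H-Ras as substrates, with or without test compound. Compounds are tested up to 100 µM.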

[2] = Antimigratory activity against human EC17 cells assessed as inhibition of migration after 24 hrs by chemotaxis cell chamber assay; assay type: functional, cell-based; conditions: EC17, 24 h
Summary of the method: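 Chemotaxis chamber: EC17 cells in upper chamber with graded compound concentrations; lower chamber holds EC17-conditioned medium (from 24 h cultures in RPMI1640 + 1% FBS) as chemoattractant. After 24 h, cells migrated through the filter to its lower side are counted. Counts are mean SD of five fields. IC50 is derived from these counts.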

[3] = Cytotoxicity against human EC17 cells assessed as cell viability by trypan blue dye; assay type: cell-based
Summary of the method: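 EC17 cells are tested for viability by trypan blue dye exclusion. The 50% inhibitory concentration for viability is estimated from this assay.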

Row | Compound | IC50 [1] | IC50 [2] | IC50 [3]
1 | C=C(CCC1CCCCC1)C(O)Cc1c(O)cc(C)c(C=O)c1O (centres undefined) | > 100 µM | 8.43 µM | 87 µM
2 | C=C(CC/C=C(\C)CCC=C(C)C)C(O)Cc1c(O)cc(C)c(C=O)c1O (centres undefined) | > 100 µM | 7.53 µM | > 80 µM
3 | C=C(C)C(O)Cc1c(O)cc(C)c(C=O)c1O (centres undefined) | > 100 µM | 30 µM | > 130 µM
4 | C=C(CCc1c(C)cccc1C)C(O)Cc1c(O)cc(C)c(C=O)c1O (centres undefined) | > 100 µM | 10.6 µM | 45 µM
5 | C=C(CCC12CC3CC(CC(C3)C1)C2)C(O)Cc1c(O)cc(C)c(C=O)c1O (centres undefined) | > 100 µM | 6.52 µM | 55 µM
6 | C=C(CC[C@@]1(C)[C@H](C)CCC(=O)[C@@H]1C)C(O)Cc1c(O)cc(C)cc1O (some centres undefined) | > 100 µM | 21.4 µM | > 28 µM
7 | C=C(CC[C@H]1[C@@H](C)CCCC1(C)C)C(O)Cc1c(O)cc(C)c(C=O)c1O (relative stereo) | 14.7 µM | 1.98 µM | 46 µM
8 | Cc1cc(O)c(CC(O)C(C)CC[C@H]2[C@@H](C)CCCC2(C)C)c(O)c1C=O (relative stereo) | > 100 µM | 2.12 µM | 16 µM
9 | C=C(CC[C@H]1[C@@H](C)CCCC1(C)C)C(=O)Cc1c(O)cc(C)c(C=O)c1O (relative stereo) | > 100 µM | 4.41 µM | 18 µM
10 | Cc1cc(O)c2c(c1C=O)OCC(CC[C@H]1[C@@H](C)CCCC1(C)C)=CC2 (relative stereo) | > 100 µM | 2 µM | 18 µM
11 | C=C(CC[C@H]1[C@@H](C)CCCC1(C)C)C(O)Cc1c(OC)cc(C)c(C=O)c1O (relative stereo) | > 100 µM | 4.57 µM | 18 µM
12 | C=C(CC[C@H]1[C@@H](C)CCCC1(C)C)C(O)Cc1c(O)cc(C)cc1O (relative stereo) | > 100 µM | 2.17 µM | 17 µM
13 | C=C(CC[C@@]1(C)[C@H](C)CCC(=O)[C@@H]1C)[C@H](O)Cc1c(O)cc(C)c(C=O)c1O [MOVERASTIN A] | > 100 µM | 7.22 µM | > 77 µM
